Measured values reported in ChEMBL document CHEMBL5649168, “Discovery of a selective catalytic p300/CBP inhibitor that targets lineage-specific tumours” (Nature, 2017).

How the values were obtained:
[1] = in vivo; details: CB17 SCID, mouse, brain/plasma, po, 500 mg/kg
[2] = test system: NCI-H441; experiment: Antiproliferative activity against human NCI-H441 cells assessed as inhibition of cell viability incubated for 3 to 5 days by Celltiter-Glo luminescent assay; type: functional, cell-based
[3] = test system: SKM-1; experiment: Antiproliferative activity against human SKM-1 cells assessed as inhibition of cell viability incubated for 3 to 5 days by Celltiter-Glo luminescent assay; type: functional, cell-based
[4] = test system: NCI-H1693; experiment: Antiproliferative activity against human NCI-H1693 cells assessed as inhibition of cell viability incubated for 3 to 5 days by Celltiter-Glo luminescent assay; type: functional, cell-based
[5] = target: Bromodomain testis-specific protein (Homo sapiens, UniProt Q58F21); experiment: Inhibition of BRDT (unknown origin)
[6] = target: Wee1-like protein kinase (Homo sapiens, UniProt P30291); experiment: Inhibition of Wee1 (unknown origin)
[7] = test system: NCI-H838; experiment: Antiproliferative activity against human NCI-H838 cells assessed as inhibition of cell viability incubated for 3 to 5 days by Celltiter-Glo luminescent assay; type: functional, cell-based
[8] = target: Tyrosine-protein kinase JAK3 (Homo sapiens, UniProt P52333); experiment: Inhibition of JAK3 (unknown origin)
[9] = test system: G-361; experiment: Antiproliferative activity against human G361 cells assessed as inhibition of cell viability incubated for 3 to 5 days by Celltiter-Glo luminescent assay; type: functional, cell-based
[10] = test system: SU-DHL-2; experiment: Antiproliferative activity against human SUDHL2 cells assessed as inhibition of cell viability incubated for 3 to 5 days by Celltiter-Glo luminescent assay; type: functional, cell-based
[11] = target: Histone acetyltransferase p300 (Homo sapiens, UniProt Q09472)
[12] = test system: NU-DUL-1; experiment: Antiproliferative activity against human NU-DUL-1 cells assessed as inhibition of cell viability incubated for 3 to 5 days by Celltiter-Glo luminescent assay; type: functional, cell-based
[13] = target: Epithelial discoidin domain-containing receptor 1 (Homo sapiens, UniProt Q08345); experiment: Inhibition of DDR1 (unknown origin)
[14] = target: Dual specificity protein kinase CLK2 (Homo sapiens, UniProt P49760); experiment: Inhibition of CLK2 (unknown origin)
[15] = test system: Malme-3M; experiment: Antiproliferative activity against human Malme-3M cells assessed as inhibition of cell viability incubated for 3 to 5 days by Celltiter-Glo luminescent assay; type: functional, cell-based
[16] = test system: WM 266-4; experiment: Antiproliferative activity against human WM266-4 cells assessed as inhibition of cell viability incubated for 3 to 5 days by Celltiter-Glo luminescent assay; type: functional, cell-based
[17] = target: Glycogen synthase kinase-3 beta (Homo sapiens, UniProt P49841); experiment: Inhibition of Gsk3beta (unknown origin)
[18] = target: Rho-associated protein kinase 1 (Homo sapiens, UniProt Q13464); experiment: Inhibition of Rock1 (unknown origin)
[19] = test system: U-2973; experiment: Antiproliferative activity against human U-2973 cells assessed as inhibition of cell viability incubated for 3 to 5 days by Celltiter-Glo luminescent assay; type: functional, cell-based
[20] = test system: SU-DHL10; experiment: Antiproliferative activity against human Su-DHL-10 cells assessed as inhibition of cell viability incubated for 3 to 5 days by Celltiter-Glo luminescent assay; type: functional, cell-based
[21] = target: Activated CDC42 kinase 1 (Homo sapiens, UniProt Q07912); experiment: Inhibition of TNK2 (unknown origin)
[22] = target: Ribosomal protein S6 kinase alpha-3 (Homo sapiens, UniProt P51812); experiment: Inhibition of Rsk2 (unknown origin)
[23] = test system: Jurkat; experiment: Antiproliferative activity against human Jurkat cells assessed as inhibition of cell viability incubated for 3 to 5 days by Celltiter-Glo luminescent assay; type: functional, cell-based
[24] = target: Dual specificity mitogen-activated protein kinase kinase 1 (Homo sapiens, UniProt Q02750); experiment: Inhibition of MEK1 (unknown origin)
[25] = test system: NCI-H209; experiment: Antiproliferative activity against human NCI-H209 cells assessed as inhibition of cell viability incubated for 3 to 5 days by Celltiter-Glo luminescent assay; type: functional, cell-based
[26] = test system: NCI-H510A; experiment: Antiproliferative activity against human NCI-H510A cells assessed as inhibition of cell viability incubated for 3 to 5 days by Celltiter-Glo luminescent assay; type: functional, cell-based
[27] = test system: LNCaP-Clone-FGC; experiment: Antiproliferative activity against human LNCaP-Clone-FGC cells assessed as inhibition of cell viability incubated for 3 to 5 days by Celltiter-Glo luminescent assay; type: functional, cell-based
[28] = test system: JVM-2; experiment: Antiproliferative activity against human JVM-2 cells assessed as inhibition of cell viability incubated for 3 to 5 days by Celltiter-Glo luminescent assay; type: functional, cell-based
[29] = target: cAMP-dependent protein kinase (PKA) (Homo sapiens, UniProt P22694+P17612+P22612); experiment: Inhibition of PKA (unknown origin); type: protein assay
[30] = target: Mitogen-activated protein kinase 14 (Homo sapiens, UniProt Q16539); experiment: Inhibition of p38alpha (unknown origin)
[31] = target: Platelet-derived growth factor receptor alpha (Homo sapiens, UniProt P16234); experiment: Inhibition of PDGFRalpha (unknown origin)
[32] = target: Mitogen-activated protein kinase kinase kinase kinase 2 (Homo sapiens, UniProt Q12851); experiment: Inhibition of MAP4K2 (unknown origin)
[33] = test system: OCI-Ly1; experiment: Antiproliferative activity against human OCI-Ly1 cells assessed as inhibition of cell viability incubated for 3 to 5 days by Celltiter-Glo luminescent assay; type: functional, cell-based
[34] = target: Insulin-like growth factor 1 receptor (Homo sapiens, UniProt P08069); experiment: Inhibition of IGF1R (unknown origin)
[35] = target: CREB-binding protein/Histone acetyltransferase p300 (Homo sapiens, UniProt Q09472+Q92793); experiment: Inhibition of p300/CBP in human 22Rv1 cells assessed as reduction in H3K27Ac level incubated for 24 hrs by Hoechst 33342 staining based high content microscopy analysis; type: cell-based
In short: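 Cells received an 8-point half-log dilution series from 10 µM. They were then fixed in 10% formaldehyde (10 min, RT), permeabilised with 0.1% Triton X-100 and blocked with 1% BSA for 1 h. Primary antibodies were applied overnight at 4 °C, followed by Alexa488 anti-rabbit, Alexa555 anti-mouse and Hoechst 33342 for 1 h. Fifteen fields per well were imaged and average mean intensity taken. EC50 came from a sigmoidal fit.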

[36] = target: RAC-alpha serine/threonine-protein kinase (Homo sapiens, UniProt P31749); experiment: Inhibition of Akt1 (unknown origin)
[37] = test system: HCC1187; experiment: Antiproliferative activity against human HCC1187 cells assessed as inhibition of cell viability incubated for 3 to 5 days by Celltiter-Glo luminescent assay; type: functional, cell-based
[38] = test system: SK-MEL-24; experiment: Antiproliferative activity against human SK-MEL-24 cells assessed as inhibition of cell viability incubated for 3 to 5 days by Celltiter-Glo luminescent assay; type: functional, cell-based
[39] = target: Tyrosine-protein kinase Fyn (Homo sapiens, UniProt P06241); experiment: Inhibition of Fyn (unknown origin)
[40] = test system: Ramos; experiment: Antiproliferative activity against human Ramos cells assessed as inhibition of cell viability incubated for 3 to 5 days by Celltiter-Glo luminescent assay; type: functional, cell-based

Ribosomal protein S6 kinase alpha-3, sequence (P51812 whole entry): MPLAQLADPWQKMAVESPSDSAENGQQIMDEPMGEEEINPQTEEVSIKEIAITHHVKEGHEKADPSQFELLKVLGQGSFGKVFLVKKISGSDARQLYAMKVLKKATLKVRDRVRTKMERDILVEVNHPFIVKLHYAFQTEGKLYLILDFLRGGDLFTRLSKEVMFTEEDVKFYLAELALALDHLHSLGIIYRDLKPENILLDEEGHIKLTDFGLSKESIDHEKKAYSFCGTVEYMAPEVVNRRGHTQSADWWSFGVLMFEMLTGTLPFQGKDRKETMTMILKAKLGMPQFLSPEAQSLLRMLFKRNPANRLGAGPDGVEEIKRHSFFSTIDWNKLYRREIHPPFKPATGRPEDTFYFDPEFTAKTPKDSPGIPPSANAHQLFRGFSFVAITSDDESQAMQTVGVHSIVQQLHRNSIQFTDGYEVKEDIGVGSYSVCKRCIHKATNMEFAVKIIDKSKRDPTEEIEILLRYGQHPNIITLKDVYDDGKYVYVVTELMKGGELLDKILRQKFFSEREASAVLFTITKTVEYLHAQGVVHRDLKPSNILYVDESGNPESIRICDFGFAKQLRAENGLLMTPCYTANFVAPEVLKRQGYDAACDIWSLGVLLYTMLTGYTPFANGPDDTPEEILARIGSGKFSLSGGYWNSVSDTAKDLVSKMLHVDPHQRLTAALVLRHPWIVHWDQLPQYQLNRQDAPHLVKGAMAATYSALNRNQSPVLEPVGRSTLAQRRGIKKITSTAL
Glycogen synthase kinase-3 beta, sequence (P49841 whole entry): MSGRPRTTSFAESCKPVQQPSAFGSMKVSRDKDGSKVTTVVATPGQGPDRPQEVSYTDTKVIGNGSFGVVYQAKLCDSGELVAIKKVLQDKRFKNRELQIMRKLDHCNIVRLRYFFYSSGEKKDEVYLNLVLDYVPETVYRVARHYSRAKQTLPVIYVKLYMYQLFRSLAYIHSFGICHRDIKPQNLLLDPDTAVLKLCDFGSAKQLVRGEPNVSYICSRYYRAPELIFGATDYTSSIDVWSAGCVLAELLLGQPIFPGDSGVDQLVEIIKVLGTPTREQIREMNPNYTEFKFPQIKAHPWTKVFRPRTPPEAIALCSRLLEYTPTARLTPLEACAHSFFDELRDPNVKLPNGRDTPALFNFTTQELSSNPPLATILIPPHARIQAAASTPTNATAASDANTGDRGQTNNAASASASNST
Platelet-derived growth factor receptor alpha, sequence (P16234 whole entry): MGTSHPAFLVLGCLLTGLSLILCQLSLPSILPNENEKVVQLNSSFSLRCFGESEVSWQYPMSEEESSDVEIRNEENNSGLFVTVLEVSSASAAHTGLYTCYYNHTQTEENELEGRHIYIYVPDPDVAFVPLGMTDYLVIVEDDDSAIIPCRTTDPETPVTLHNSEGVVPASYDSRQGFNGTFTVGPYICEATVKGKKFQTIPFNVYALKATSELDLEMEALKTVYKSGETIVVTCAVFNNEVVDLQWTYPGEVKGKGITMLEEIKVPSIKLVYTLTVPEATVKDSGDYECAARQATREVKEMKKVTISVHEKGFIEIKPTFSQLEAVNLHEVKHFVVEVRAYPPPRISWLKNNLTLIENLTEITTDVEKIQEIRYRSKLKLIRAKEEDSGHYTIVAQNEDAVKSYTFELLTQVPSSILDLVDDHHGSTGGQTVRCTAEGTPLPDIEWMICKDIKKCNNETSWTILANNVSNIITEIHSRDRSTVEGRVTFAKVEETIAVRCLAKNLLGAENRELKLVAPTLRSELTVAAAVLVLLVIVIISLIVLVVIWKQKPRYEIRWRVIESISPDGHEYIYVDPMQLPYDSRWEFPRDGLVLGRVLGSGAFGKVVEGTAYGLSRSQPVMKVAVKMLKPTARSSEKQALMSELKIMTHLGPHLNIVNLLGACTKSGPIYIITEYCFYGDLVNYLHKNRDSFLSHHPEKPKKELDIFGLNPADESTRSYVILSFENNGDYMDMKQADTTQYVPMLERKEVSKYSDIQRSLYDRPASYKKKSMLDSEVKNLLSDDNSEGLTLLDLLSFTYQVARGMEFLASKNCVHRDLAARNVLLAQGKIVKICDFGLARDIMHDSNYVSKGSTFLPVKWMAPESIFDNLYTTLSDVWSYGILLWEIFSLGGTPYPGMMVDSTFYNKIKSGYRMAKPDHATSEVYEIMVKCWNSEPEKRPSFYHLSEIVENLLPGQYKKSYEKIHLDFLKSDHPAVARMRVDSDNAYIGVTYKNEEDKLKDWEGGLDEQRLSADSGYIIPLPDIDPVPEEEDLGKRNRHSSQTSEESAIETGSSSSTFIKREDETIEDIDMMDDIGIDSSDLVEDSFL
RAC-alpha serine/threonine-protein kinase, sequence (P31749 whole entry): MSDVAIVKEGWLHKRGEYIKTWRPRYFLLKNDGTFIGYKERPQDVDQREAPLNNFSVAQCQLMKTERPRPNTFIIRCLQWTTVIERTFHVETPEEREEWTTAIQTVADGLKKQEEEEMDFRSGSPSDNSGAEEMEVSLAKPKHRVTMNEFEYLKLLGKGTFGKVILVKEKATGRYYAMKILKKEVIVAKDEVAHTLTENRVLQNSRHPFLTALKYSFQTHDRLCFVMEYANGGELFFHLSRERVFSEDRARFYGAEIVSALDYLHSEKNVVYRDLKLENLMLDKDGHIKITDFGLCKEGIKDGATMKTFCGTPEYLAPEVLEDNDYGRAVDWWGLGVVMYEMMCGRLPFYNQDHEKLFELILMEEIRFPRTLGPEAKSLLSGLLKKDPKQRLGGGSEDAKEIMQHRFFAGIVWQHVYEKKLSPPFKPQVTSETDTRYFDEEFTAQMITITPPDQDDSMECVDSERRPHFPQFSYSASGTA
Dual specificity mitogen-activated protein kinase kinase 1, sequence (Q02750 whole entry): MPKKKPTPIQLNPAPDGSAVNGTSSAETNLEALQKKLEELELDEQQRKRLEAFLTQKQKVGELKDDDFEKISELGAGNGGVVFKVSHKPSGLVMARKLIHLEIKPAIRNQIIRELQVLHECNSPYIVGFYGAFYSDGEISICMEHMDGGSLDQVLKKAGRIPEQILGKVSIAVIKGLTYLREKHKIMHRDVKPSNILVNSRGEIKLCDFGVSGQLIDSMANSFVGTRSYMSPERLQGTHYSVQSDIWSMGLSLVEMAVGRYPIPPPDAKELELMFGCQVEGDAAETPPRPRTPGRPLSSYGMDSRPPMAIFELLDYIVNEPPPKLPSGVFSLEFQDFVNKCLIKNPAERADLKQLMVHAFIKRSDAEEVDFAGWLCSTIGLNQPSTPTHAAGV
Mitogen-activated protein kinase 14, sequence (Q16539 whole entry): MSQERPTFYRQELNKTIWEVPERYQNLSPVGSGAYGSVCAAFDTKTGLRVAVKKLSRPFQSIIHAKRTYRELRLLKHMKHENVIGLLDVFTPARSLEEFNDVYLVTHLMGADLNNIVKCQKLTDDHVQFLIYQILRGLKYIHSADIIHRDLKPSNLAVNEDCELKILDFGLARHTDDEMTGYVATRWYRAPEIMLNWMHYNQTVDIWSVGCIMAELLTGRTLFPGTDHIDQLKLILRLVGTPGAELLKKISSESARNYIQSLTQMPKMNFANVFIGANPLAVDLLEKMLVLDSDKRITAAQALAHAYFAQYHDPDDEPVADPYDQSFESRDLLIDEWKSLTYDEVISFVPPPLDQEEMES
Rho-associated protein kinase 1, sequence (Q13464 whole entry): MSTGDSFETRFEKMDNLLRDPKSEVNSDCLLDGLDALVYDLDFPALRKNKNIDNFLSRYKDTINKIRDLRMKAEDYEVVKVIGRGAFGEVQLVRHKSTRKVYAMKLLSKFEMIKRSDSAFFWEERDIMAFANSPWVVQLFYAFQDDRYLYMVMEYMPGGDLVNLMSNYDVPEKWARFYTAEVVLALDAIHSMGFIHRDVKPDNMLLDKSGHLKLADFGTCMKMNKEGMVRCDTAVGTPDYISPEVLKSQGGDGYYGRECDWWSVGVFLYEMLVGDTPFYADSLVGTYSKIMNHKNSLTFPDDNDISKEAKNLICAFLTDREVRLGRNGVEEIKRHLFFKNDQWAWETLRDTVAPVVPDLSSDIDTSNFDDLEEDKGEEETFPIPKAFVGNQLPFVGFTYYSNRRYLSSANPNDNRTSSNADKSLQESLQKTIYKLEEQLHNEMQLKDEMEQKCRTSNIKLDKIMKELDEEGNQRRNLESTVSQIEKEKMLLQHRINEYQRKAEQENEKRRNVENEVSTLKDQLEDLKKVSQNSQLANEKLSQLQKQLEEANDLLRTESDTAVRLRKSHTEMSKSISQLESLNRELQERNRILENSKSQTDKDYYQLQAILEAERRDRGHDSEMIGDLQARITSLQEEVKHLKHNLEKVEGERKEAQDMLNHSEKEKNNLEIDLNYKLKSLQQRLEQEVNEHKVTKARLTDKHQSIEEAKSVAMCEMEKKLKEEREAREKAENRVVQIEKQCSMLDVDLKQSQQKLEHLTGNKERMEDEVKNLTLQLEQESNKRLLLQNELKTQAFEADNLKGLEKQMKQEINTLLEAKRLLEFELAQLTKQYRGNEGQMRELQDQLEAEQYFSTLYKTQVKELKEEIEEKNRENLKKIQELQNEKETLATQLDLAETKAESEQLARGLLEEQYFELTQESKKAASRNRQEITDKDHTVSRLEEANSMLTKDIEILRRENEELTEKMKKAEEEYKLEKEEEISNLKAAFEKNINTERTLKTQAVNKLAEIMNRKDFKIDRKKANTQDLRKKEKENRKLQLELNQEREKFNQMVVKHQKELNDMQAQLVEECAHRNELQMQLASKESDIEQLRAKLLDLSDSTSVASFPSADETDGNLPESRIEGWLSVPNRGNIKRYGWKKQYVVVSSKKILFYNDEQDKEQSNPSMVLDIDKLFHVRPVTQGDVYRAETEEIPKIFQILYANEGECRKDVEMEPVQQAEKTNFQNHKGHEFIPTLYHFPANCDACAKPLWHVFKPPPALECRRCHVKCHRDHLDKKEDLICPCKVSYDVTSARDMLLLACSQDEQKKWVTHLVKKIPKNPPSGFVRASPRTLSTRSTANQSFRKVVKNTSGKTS

## CNC(=O)Nc1ccc2c(c1)CC[C@@]21OC(=O)N(CC(=O)N(Cc2ccc(F)cc2)[C@@H](C)C(F)(F)F)C1=O [A-485]
[1]
  Kp at 24 h: 0.03
[2]
  EC50: > 10 µM
[3]
  EC50: 1.34 µM
[4]
  EC50: 2.37 µM
[5]
  IC50: > 10 µM
[6]
  IC50: > 10 µM
[7]
  EC50: 6.99 µM
[8]
  IC50: > 10 µM
[9]
  EC50: 3.77 µM
[10]
  EC50: 0.95 µM
[11]
  ΔTm: 5.8 °C
[12]
  EC50: 0.48 µM
[13]
  IC50: > 10 µM
[14]
  IC50: > 10 µM
[15]
  EC50: 2.69 µM
[16]
  EC50: 1.91 µM
[17]
  IC50: > 10 µM
[18]
  IC50: > 10 µM
[19]
  EC50: 0.66 µM
[20]
  EC50: 0.92 µM
[21]
  IC50: > 10 µM
[22]
  IC50: > 10 µM
[23]
  EC50: 4.03 µM
[24]
  IC50: > 10 µM
[25]
  EC50: 0.4 µM
[26]
  EC50: > 10 µM
[27]
  EC50: 0.26 µM
[28]
  EC50: > 10 µM
[29]
  IC50: > 10 µM
[30]
  IC50: > 10 µM
[31]
  IC50: > 10 µM
[32]
  IC50: > 10 µM
[33]
  EC50: 0.94 µM
[34]
  IC50: > 10 µM
[35]
  INH: 0.47 µM
[36]
  IC50: > 10 µM
[37]
  EC50: > 10 µM
[38]
  EC50: > 10 µM
[39]
  IC50: > 10 µM
[40]
  EC50: 0.93 µM
